How the values were obtained:
P388 [1] = assay: Log cell population relative to cell population at the beginning of treatment compared to control group B at a dose of 6.25 mg/kg; type: functional, Mus musculus
[2] = Percent increase in life span of test animals compared to untreated tumor-bearing control group B animals at a dose of 6.25 mg/kg; type: functional; conditions: Mus musculus
[3] = Antileukemic activity against Murine P388 lymphocytic leukemia, body weight difference of the test animals compared to control group B animals at a dose of 50 mg/kg; type: functional, Mus musculus; parameters: unit not given here
Summary of the method: (§1)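 CD2F1 mice implanted intraperitoneally with ascitic fluid carrying ca. 1×10^6 P388 cells, under the NCI protocol. Dosing was intraperitoneal, starting 24 h after inoculation, then every 24 h for five doses in total. The body weight difference of treated mice is taken against untreated controls. Toxicity day survivors are the mice alive at day five out of those tested.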

[4] = Toxicity day survivors expressed as number of animals that survived to day five/ number of test animals under control group B at a dose of 100 mg/kg; 6 survived out of 6; type: functional, Mus musculus
[5] = Antileukemic activity against Murine P388 lymphocytic leukemia, body weight difference of the test animals compared to control group B animals at a dose of 6.25 mg/kg; type: functional, Mus musculus; summary of the method: as §1
[6] = Antileukemic activity against Murine P388 lymphocytic leukemia and toxicity day survivors expressed as number of animals that survived to day five/ number of test animals under control group B at a dose of 6.5 mg/kg; 6 survived out of 6; type: functional, Mus musculus
[7] = Antileukemic activity against Murine P388 lymphocytic leukemia, body weight difference of the test animals compared to control group B animals at a dose of 12.5 mg/kg; type: functional, Mus musculus; parameters: unit not given here; summary of the method: as §1
[8] = Percent increase in life span of test animals compared to untreated tumor-bearing control group B animals at a dose of 12.5 mg/kg; type: functional; conditions: Mus musculus
[9] = Antileukemic activity against Murine P388 lymphocytic leukemia, body weight difference of the test animals compared to control group B animals at a dose of 25 mg/kg; type: functional, Mus musculus; parameters: unit not given here; summary of the method: as §1
[10] = Antileukemic activity against Murine P388 lymphocytic leukemia, body weight difference of the test animals compared to control group B animals at a dose of 100 mg/kg; type: functional, Mus musculus; parameters: unit not given here; summary of the method: as §1
[11] = Percent increase in life span of test animals compared to untreated tumor-bearing control group B animals at a dose of 50 mg/kg; type: functional; conditions: Mus musculus
[12] = Toxicity day survivors expressed as number of animals that survived to day five/ number of test animals under control group B at a dose of 25 mg/kg; 6 survived out of 6; type: functional, Mus musculus
[13] = Toxicity day survivors expressed as number of animals that survived to day five/ number of test animals under control group B at a dose of 50 mg/kg; 6 survived out of 6; type: functional, Mus musculus
[14] = Toxicity day survivors expressed as number of animals that survived to day five/ number of test animals under control group B at a dose of 12.5 mg/kg; type: functional, Mus musculus
P388 [15] = assay: Log cell population relative to cell population at the beginning of treatment compared to control group Bat a dose of 50 mg/kg; type: functional, Mus musculus
P388 [16] = assay: Log cell population relative to cell population at the beginning of treatment compared to control group B at a dose of 25 mg/kg; type: functional, Mus musculus
[17] = Toxicity day survivors expressed as number of animals that survived to day five/ number of test animals under control group B at a dose of 50 mg/kg; 5 survived out of 6; type: functional, Mus musculus
[18] = Percent increase in life span of test animals compared to untreated tumor-bearing control group B animals at a dose of 25 mg/kg; type: functional; conditions: Mus musculus
[19] = Toxicity day survivors expressed as number of animals that survived to day five/ number of test animals under control group B at a dose of 25 mg/kg; 5 survived out of 6; type: functional, Mus musculus
[20] = Toxicity day survivors expressed as number of animals that survived to day five/ number of test animals under control group B at a dose of 100 mg/kg; 1 survived out of 6; type: functional, Mus musculus
P388 [21] = assay: Log cell population relative to cell population at the beginning of treatment compared to control group B at a dose of 12.5 mg/kg; type: functional, Mus musculus
[22] = Toxicity day survivors expressed as number of animals that survived to day five/ number of test animals under control group B at a dose of 12.5 mg/kg; […] out of 6; type: functional, Mus musculus
[23] = Percent increase in life span of test animals compared to untreated tumor-bearing control group C animals at a dose of 50 mg/kg; type: functional; conditions: Mus musculus
[24] = Toxicity day survivors expressed as number of animals that survived to day five/ number of test animals under control group C at a dose of 100 mg/kg; 6 survived out of 6; type: functional, Mus musculus
[25] = Antileukemic activity against Murine P388 lymphocytic leukemia, body weight difference of the test animals compared to control group C animals at a dose of 50 mg/kg; type: functional, Mus musculus; parameters: unit not given here; summary of the method: as §1
P388 [26] = assay: Log cell population relative to cell population at the beginning of treatment compared to control group C at a dose of 25 mg/kg; type: functional, Mus musculus
[27] = Toxicity day survivors expressed as number of animals that survived to day five/ number of test animals under control group C at a dose of 50 mg/kg; 6 survived out of 6; type: functional, Mus musculus
[28] = Percent increase in life span of test animals compared to untreated tumor-bearing control group C animals at a dose of 25 mg/kg; type: functional; conditions: Mus musculus
[29] = Toxicity day survivors expressed as number of animals that survived to day five/ number of test animals under control group C at a dose of 200 mg/kg; 6 survived out of 6; type: functional, Mus musculus
P388 [30] = assay: Log cell population relative to cell population at the beginning of treatment compared to control group C at a dose of 50 mg/kg; type: functional, Mus musculus
[31] = Antileukemic activity against Murine P388 lymphocytic leukemia, body weight difference of the test animals compared to control group C animals at a dose of 100 mg/kg; type: functional, Mus musculus; parameters: unit not given here; summary of the method: as §1
[32] = Toxicity day survivors expressed as number of animals that survived to day five/ number of test animals under control group C at a dose of 25 mg/kg; 6 survived out of 6; type: functional, Mus musculus
[33] = Antileukemic activity against Murine P388 lymphocytic leukemia, body weight difference of the test animals compared to control group C animals at a dose of 25 mg/kg; type: functional, Mus musculus; summary of the method: as §1
[34] = Antileukemic activity against Murine P388 lymphocytic leukemia, body weight difference of the test animals compared to control group C animals at a dose of 200 mg/kg; type: functional, Mus musculus; summary of the method: as §1
[35] = Antileukemic activity against Murine P388 lymphocytic leukemia, body weight difference of the test animals compared to control group A animals at a dose of 100 mg/kg; type: functional, Mus musculus; parameters: unit not given here; summary of the method: as §1
[36] = Antileukemic activity against Murine P388 lymphocytic leukemia, body weight difference of the test animals compared to control group A animals at a dose of 400 mg/kg; type: functional, Mus musculus; summary of the method: as §1
[37] = Antileukemic activity against Murine P388 lymphocytic leukemia, body weight difference of the test animals compared to control group A animals at a dose of 50 mg/kg; type: functional, Mus musculus; parameters: unit not given here; summary of the method: as §1
[38] = Percent increase in life span of test animals compared to untreated tumor-bearing control group A animals at a dose of 200 mg/kg; type: functional; conditions: Mus musculus
[39] = Toxicity day survivors expressed as number of animals that survived to day five/ number of test animals under control group A at a dose of 200 mg/kg; 6 survived out of 6; type: functional, Mus musculus
[40] = Antileukemic activity against Murine P388 lymphocytic leukemia, body weight difference of the test animals compared to control group A animals at a dose of 25 mg/kg; type: functional, Mus musculus; parameters: unit not given here; summary of the method: as §1
[41] = Toxicity day survivors expressed as number of animals that survived to day five/ number of test animals under control group A at a dose of 50 mg/kg; 6 survived out of 6; type: functional, Mus musculus
[42] = Antileukemic activity against Murine P388 lymphocytic leukemia, body weight difference of the test animals compared to control group A animals at a dose of 200 mg/kg; type: functional, Mus musculus; summary of the method: as §1
[43] = Toxicity day survivors expressed as number of animals that survived to day five/ number of test animals under control group A at a dose of 400 mg/kg; 3 survived out of 6; type: functional, Mus musculus
[44] = Toxicity day survivors expressed as number of animals that survived to day five/ number of test animals under control group A at a dose of 100 mg/kg; 6 survived out of 6; type: functional, Mus musculus
[45] = Toxicity day survivors expressed as number of animals that survived to day five/ number of test animals under control group A at a dose of 25 mg/kg; 6 survived out of 6; type: functional, Mus musculus

CC(C)NC(=O)OCc1c(COC(=O)NC(C)C)c(-c2ccc(Cl)c(Cl)c2)n2c1CS(=O)(=O)C2
KE (P388 [1]): -1.47 | ILS at 6.25 mg/kg [2]: 1% | BWD [3]: -0.8 | TDS [4]: 6 | BWD [5]: -0.6 | TDS [6]: 6 | BWD [7]: 1.3 | ILS at 12.5 mg/kg [8]: -13% | BWD [9]: 0.4 | BWD [10]: -2.3 | ILS at 50 mg/kg [11]: -14% | TDS [12]: 6 | TDS [13]: 6 | TDS [14]: 6

CC(C)NC(=O)OCc1cn2c(c1COC(=O)NC(C)C)CCC2
BWD [3]: -4.4 | KE (P388 [15]): -0.69 | KE (P388 [16]): -0.46 | TDS [17]: 5 | ILS at 25 mg/kg [18]: 28% | BWD [7]: -0.9 | TDS [19]: 5 | ILS at 12.5 mg/kg [8]: 20% | BWD [9]: -4.5 | BWD [10]: -3.6 | ILS at 50 mg/kg [11]: 26% | TDS [20]: 1 | KE (P388 [21]): -1.23 | TDS [22]: 5

CNC(=O)OCc1c(COC(=O)NC)c2n(c1C)CSC2
ILS at 50 mg/kg [23]: 32% | TDS [24]: 6 | BWD [25]: -1.7 | KE (P388 [26]): -0.03 | TDS [27]: 6 | ILS at 25 mg/kg [28]: 26% | TDS [29]: 6 | KE (P388 [30]): 0 | BWD [31]: -2.2 | TDS [32]: 6 | BWD [33]: -1 | BWD [34]: -1.9

CC(C)NC(=O)OCc1c(COC(=O)NC(C)C)c(-c2ccc(Cl)c(Cl)c2)n2c1C[S+]([O-])C2 (stereo unspecified)
BWD [35]: -2.9 | BWD [36]: -3.4 | BWD [37]: -1.9 | ILS at 200 mg/kg [38]: -11% | TDS [39]: 6 | BWD [40]: -0.9 | TDS [41]: 6 | BWD [42]: -3.1 | TDS [43]: 3 | TDS [44]: 6 | TDS [45]: 6
